# Measurements collected from several papers.
# Protocols differ between the studies behind these lines.
# Target: Bone morphogenetic protein receptor type-1A (BMPR1A, Homo sapiens, UniProt P36894)
SMILES,observed,action,method,tested at,quantity,value
Cc1ccc(C(=O)Nc2ccc(CN3CCN(C)CC3)c(C(F)(F)F)c2)cc1C#Cc1cnc2cccnn12,enzyme activity,,,23.5 nM,remaining activity,97%
Cc1sc(C(=O)NC2COC2)cc1-n1cc(NC(=O)Nc2c(F)cccc2Cl)cn1,enzyme activity,inhibitor,,10 µM,remaining activity,92.5%
CC(C)(C)c1nc(-c2cccc(NS(=O)(=O)c3c(F)cccc3F)c2F)c(-c2ccnc(N)n2)s1,enzyme activity,inhibitor,radiometric,1 µM,remaining activity,48%
CCOc1cc(-c2nncn2C)ccc1Nc1ncc2cc(C)nc(NCC(C)(C)C)c2n1,cell-free assay,,TR-FRET,1 µM,inhibition,≤ 15%
O=C(Nc1cnn(-c2csc(C(=O)NC3COC3)c2)c1)Nc1ccccc1Cl,enzyme activity,inhibitor,,5 µM,remaining activity,105%
Nc1cnc(N2CCc3cc(S(=O)(=O)Nc4c(F)cc(Cl)cc4F)cc(N4CCCC4=O)c32)nc1,cell-free assay,,competition with immobilised ligand,1 µM,remaining binding,91%
CC(C)(C)c1nc2c(s1)c1nc(N)ncc1c1ccc(NS(=O)(=O)c3c(F)cccc3F)c(F)c12,enzyme activity,inhibitor,radiometric,1 µM,remaining activity,96%
Nc1ncnc2occ(-c3ccc(NC(=O)Nc4cc(C(F)(F)F)ccc4F)cc3)c12,cell-free assay,,,20 µM,remaining signal,100%
Cc1noc([C@H]2C[C@@H](c3ccc(C(F)(F)F)cc3)CN(C(=O)N3CCS(=O)(=O)C3)C2)n1,binding,,competition with immobilised ligand,1 µM,remaining binding,100%
